In ChEMBL document CHEMBL1139422, “Design, synthesis and biological evaluation of novel compounds with conjugated structure as anti-tumor agents” (Bioorg Med Chem, 2008):
Calls of active or inactive are those of the source. The calls are words filed in the database; no cut-off is given here.

Tests used:
[1] = biological target: T1, Protein deacetylase HDAC6 (Homo sapiens) (UniProt Q9UBN7); assay: Inhibition of HDAC6 in human U937 cells assessed as induction of alpha-tubulin acetylation after 24 hrs by Western blot analysis; type: cell-based; settings: U-937
T1 sequence (whole entry): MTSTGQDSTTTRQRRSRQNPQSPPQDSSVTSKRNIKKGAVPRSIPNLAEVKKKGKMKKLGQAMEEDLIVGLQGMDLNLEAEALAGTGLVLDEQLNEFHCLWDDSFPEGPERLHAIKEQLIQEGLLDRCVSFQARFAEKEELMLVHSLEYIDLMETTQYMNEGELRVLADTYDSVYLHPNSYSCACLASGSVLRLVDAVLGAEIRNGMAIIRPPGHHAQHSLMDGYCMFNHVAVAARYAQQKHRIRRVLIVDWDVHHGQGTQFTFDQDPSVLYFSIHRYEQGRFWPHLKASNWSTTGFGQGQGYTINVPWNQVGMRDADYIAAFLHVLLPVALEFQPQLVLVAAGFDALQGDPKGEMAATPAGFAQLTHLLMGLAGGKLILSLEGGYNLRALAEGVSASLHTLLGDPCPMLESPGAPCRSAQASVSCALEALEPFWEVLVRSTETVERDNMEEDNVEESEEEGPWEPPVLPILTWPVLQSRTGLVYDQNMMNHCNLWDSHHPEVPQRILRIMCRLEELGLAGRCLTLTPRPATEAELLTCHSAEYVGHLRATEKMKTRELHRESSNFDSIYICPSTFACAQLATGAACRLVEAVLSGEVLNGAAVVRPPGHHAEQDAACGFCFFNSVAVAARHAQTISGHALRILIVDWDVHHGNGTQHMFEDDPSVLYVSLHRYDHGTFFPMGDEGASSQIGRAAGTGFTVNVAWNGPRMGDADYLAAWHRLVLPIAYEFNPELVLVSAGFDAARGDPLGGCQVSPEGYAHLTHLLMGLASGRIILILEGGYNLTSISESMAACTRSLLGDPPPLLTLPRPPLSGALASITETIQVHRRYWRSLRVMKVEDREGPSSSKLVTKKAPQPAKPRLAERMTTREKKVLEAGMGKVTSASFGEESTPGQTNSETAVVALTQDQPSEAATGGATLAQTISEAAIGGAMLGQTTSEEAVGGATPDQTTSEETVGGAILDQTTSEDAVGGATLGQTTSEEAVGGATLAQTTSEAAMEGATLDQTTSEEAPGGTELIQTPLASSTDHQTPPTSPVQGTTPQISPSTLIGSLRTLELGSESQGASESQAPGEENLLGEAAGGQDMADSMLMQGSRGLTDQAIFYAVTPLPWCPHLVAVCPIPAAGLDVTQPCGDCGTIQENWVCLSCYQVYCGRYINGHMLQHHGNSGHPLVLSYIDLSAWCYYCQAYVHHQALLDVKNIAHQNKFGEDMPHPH
In short: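 U937 cells were treated for 24 h. Total protein extract (50 µg) was run on a 10% polyacrylamide gel and blotted for acetylated α-tubulin (1:500), with total ERK as the loading control.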

[2] = tested on: PC-3; assay: Antiproliferative activity against human PC3 cells after 48 hrs by MTT assay; type: functional, cell-based; settings: PC-3, 48 h
In short: (§1)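 Cells seeded at 4000/well; compounds (10 mg/mL DMSO stock, diluted in medium) added 24 h after seeding, in duplicate. Incubation 48 h at 37 °C, 5% CO2. MTT (20 µL of 5 mg/mL in PBS) then added for 4 h at 37 °C, and the signal read at 570 nm.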

[3] = biological target: Histone deacetylase 4 (Homo sapiens, UniProt P56524); assay: Inhibition of human recombinant HDAC4 using Fluor de Lys as substrate by fluorimetric assay
Chain of Histone deacetylase 4 (P56524 whole entry): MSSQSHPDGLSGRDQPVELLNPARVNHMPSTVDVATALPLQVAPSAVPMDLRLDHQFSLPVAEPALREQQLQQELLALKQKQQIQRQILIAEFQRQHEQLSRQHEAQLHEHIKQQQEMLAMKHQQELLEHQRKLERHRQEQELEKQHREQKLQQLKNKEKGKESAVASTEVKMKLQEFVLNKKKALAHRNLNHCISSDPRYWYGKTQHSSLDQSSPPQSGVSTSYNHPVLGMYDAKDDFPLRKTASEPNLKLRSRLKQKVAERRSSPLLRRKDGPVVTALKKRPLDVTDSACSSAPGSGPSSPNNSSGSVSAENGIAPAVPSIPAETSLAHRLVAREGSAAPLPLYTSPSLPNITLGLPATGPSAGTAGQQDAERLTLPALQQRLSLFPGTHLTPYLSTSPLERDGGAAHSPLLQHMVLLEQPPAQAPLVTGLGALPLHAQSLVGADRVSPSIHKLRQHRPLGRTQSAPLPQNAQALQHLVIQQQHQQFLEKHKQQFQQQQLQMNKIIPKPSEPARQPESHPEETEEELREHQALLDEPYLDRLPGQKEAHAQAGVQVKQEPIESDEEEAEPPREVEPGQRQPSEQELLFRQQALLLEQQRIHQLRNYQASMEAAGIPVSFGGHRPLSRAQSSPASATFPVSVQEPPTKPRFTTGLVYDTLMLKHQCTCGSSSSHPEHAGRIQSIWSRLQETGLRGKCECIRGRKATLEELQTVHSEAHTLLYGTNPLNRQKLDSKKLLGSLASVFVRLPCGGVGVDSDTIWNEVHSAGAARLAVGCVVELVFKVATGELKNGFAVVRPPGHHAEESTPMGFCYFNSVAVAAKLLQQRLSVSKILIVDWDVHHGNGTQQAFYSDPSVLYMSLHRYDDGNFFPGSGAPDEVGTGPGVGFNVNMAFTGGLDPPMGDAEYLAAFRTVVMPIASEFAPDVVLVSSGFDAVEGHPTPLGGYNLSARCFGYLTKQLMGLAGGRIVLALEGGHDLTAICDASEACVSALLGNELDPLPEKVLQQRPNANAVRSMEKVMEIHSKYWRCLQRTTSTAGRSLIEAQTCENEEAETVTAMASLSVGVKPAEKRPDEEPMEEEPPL
In short: (§2)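 Purified recombinant HDAC1 or HDAC4 was incubated with acetylated-lysine Fluor de Lys substrate, with or without inhibitor. Developer was then added to give the fluorophore, and fluorescence was read. IC50 values are means of at least three experiments. SI is IC50(HDAC1)/IC50(HDAC4).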

[4] = tested on: U-937; assay: Cell cycle arrest in human U937 cells assessed as accumulation at G1 phase at 5 uM after 24 hrs by flow cytometry; type: functional, cell-based
In short: (§3)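 U937 cells were grown in RPMI with 10% FCS, penicillin/streptomycin, amphotericin-B, 10 mM Hepes and 2 mM glutamine, and held at 200,000 cells/mL. Cells were treated 24 h with compounds in DMSO. 2.5×10^5 cells were resuspended in hypotonic buffer (0.1% Triton X-100, 0.1% sodium citrate, 50 µg/mL PI, RNase A) for 30 min in the dark, then analysed by flow cytometry. Values are means of independent duplicates.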

[5] = tested on: HCT-116; assay: Antiproliferative activity against human HCT116 cells after 48 hrs by MTT assay; type: functional, cell-based; settings: HCT-116, 48 h; in short: as §1
[6] = tested on: A549; assay: Antiproliferative activity against human A549 cells after 48 hrs by MTT assay; type: functional, cell-based; settings: A549, 48 h; in short: as §1
[7] = biological target: Histone deacetylase 1 (Homo sapiens, UniProt Q13547); assay: Inhibition of human recombinant HDAC1 using Fluor de Lys as substrate by fluorimetric assay; in short: as §2
Chain of Histone deacetylase 1 (Q13547 whole entry): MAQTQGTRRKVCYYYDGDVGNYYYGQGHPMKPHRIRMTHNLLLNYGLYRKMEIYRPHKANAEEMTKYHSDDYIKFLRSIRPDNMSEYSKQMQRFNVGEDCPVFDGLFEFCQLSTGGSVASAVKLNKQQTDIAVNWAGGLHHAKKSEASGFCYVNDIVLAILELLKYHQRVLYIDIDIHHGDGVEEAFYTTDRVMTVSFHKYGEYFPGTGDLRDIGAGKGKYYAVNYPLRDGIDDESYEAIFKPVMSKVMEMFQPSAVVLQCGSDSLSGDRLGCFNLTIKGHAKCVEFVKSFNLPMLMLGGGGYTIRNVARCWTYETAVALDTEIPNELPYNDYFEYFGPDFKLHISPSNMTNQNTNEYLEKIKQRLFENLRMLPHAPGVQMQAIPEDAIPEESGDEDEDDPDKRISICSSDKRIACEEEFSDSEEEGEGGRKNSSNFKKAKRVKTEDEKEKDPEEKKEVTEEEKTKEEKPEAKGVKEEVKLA

[8] = species on record: Homo sapiens; assay: Selectivity index, ratio of IC50 for human recombinant HDAC1 to IC50 for human recombinant HDAC4; in short: as §2
[9] = tested on: U-937; assay: Induction of p21waf1/CIP1 expression in human U937 cells after 24 hrs by Western blot analysis; type: functional, cell-based
In short: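 U937 cells were treated for 24 h. Total protein extracts (50 µg) were run on a 15% polyacrylamide gel and blotted for p21 (1:500), with tubulin as the loading control.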

[10] = tested on: HepG2; assay: Antiproliferative activity against human HepG2 cells after 48 hrs by MTT assay; type: functional, cell-based; settings: HepG2, 48 h; in short: as §1
[11] = tested on: U-937; assay: Induction of apoptosis in human U937 cells assessed as caspase 3 activation at 5 uM after 24 hrs by FACS analysis; type: functional, cell-based
In short: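 U937 cells were grown in supplemented RPMI at 200,000 cells/mL. Compounds in DMSO were given at 5 µM for 24 h or 30 h, or at 0.5 µM for 28 h. Apoptosis was analysed by FACS. Values are means of independent duplicates.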

[12] = tested on: U-937; assay: Cell cycle arrest in human U937 cells assessed as accumulation at S phase at 5 uM after 24 hrs by flow cytometry; type: functional, cell-based; in short: as §3

Structure (SMILES) | Activity [1] | IC50 [2] | IC50 [3] | Activity [4] | IC50 [5] | IC50 [6] | IC50 [7] | Ratio IC50 [8] | Activity [9] | IC50 [10] | Activity [11] | Activity [12]
CC(C)c1ccc(C(=O)/C=C/c2ccc(/C=C/C(=O)NO)o2)cc1 | Active | 2.27 µM | 4.89 µM | Active | 0.49 µM | 56.7 µM | 24.1 µM | 4.9 | Active | 35.9 µM | – | –
O=C(/C=C/c1ccc(/C=C/C(=O)c2cc(Cl)ccc2Cl)o1)NO | Active | 24.7 µM | 4.31 µM | Active | 4.12 µM | 27.1 µM | 4.72 µM | 1.1 | Active | 48.3 µM | – | –
O=C(/C=C/c1ccc(/C=C/C(=O)c2cccc(Cl)c2)o1)NO | Active | 9.6 µM | 12.9 µM | Active | 1.51 µM | 18.9 µM | 12.6 µM | 1 | Active | 54.5 µM | Active | –
Nc1ccccc1NC(=O)c1ccc(CNC(=O)OCc2cccnc2)cc1 [ENTINOSTAT] | – | 59.1 µM | – | – | 27.5 µM | – | – | – | – | 60.1 µM | – | –
O=C(/C=C/c1ccc(/C=C/C(=O)c2ccc(F)cc2)o1)NO | Active | 40.1 µM | 7.68 µM | Active | 2.82 µM | – | 15 µM | 2 | Active | 12 µM | Active | –
COc1cccc(/C=C/c2ccc(C(=O)NO)o2)c1O | – | 35.1 µM | 42.8 µM | – | – | – | 50.1 µM | 1.17 | – | – | – | –
O=C(NO)c1ccc(/C=C/c2ccc3c(c2)OCO3)o1 | – | 45.9 µM | 85.6 µM | – | 4.98 µM | 63.6 µM | 29.6 µM | 0.34 | – | 33.6 µM | – | –
O=C(NO)c1ccc(/C=C/c2cccc(Cl)c2Cl)o1 | – | 39.2 µM | 49.3 µM | – | 3.39 µM | 23.6 µM | 25.3 µM | 0.51 | – | 37.2 µM | – | –
CC(=O)O[C@H]1C(=O)[C@@]2(C)[C@H]([C@H](OC(=O)c3ccccc3)[C@]3(O)C[C@H](OC(=O)[C@H](O)[C@@H](NC(=O)c4ccccc4)c4ccccc4)C(C)=C1C3(C)C)[C@]1(OC(C)=O)CO[C@@H]1C[C@@H]2O [PACLITAXEL] | – | 2.73 µM | – | – | – | 13.1 µM | – | – | – | 0.62 µM | – | –
O=C(/C=C/c1ccc(/C=C/C(=O)c2ccc(Cl)cc2Cl)o1)NO | Active | 16.2 µM | 8.19 µM | – | 6.73 µM | 88.1 µM | 4.29 µM | 0.5 | Active | 13.5 µM | Active | Active
COc1ccc2cc(C(=O)/C=C/c3ccc(/C=C/C(=O)NO)o3)ccc2c1 | Active | 36.3 µM | 4.04 µM | – | 2.06 µM | – | 11 µM | 2.7 | Active | 6.22 µM | Active | Active
Cc1ccc(C(=O)/C=C/c2ccc(/C=C/C(=O)NO)o2)cc1 | – | 16 µM | 1.1 µM | – | 0.54 µM | 48.6 µM | 13.2 µM | 11.9 | – | 16 µM | Active | Active
O=C(/C=C/c1ccc(/C=C/C(=O)c2ccc(Cl)cc2)o1)NO | Active | 1.35 µM | 6.03 µM | Active | 2.01 µM | 98.1 µM | 15.7 µM | 2.6 | Active | 6.74 µM | – | –
